Laboratory results from ChEMBL document CHEMBL4321802, “Antioxidant-Conjugated 1,2,4-Triazolo[4,3-a]pyrazin-3-one Derivatives: Highly Potent and Selective Human A2A Adenosine Receptor Antagonists Possessing Protective Efficacy in Neuropathic Pain” (J Med Chem, 2019).
The source made the active and inactive calls.

Assays:
Adenosine receptor A1 = target: T1, Adenosine receptor A1 (Homo sapiens, UniProt P30542); experiment: Displacement of [3H]CCPA from human adenosine A1 receptor expressed in CHO cell membranes by radioligand competition assay
T1 sequence (P30542 whole entry): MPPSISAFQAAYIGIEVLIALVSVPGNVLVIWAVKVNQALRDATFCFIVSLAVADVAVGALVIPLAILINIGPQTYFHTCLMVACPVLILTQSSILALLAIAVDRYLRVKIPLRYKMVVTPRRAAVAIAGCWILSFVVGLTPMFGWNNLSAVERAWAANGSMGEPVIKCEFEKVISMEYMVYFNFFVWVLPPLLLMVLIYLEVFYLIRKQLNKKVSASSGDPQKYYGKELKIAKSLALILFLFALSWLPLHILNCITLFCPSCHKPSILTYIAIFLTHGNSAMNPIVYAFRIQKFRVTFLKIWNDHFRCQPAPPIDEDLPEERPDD
Method in brief: (§1)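 Membranes from stably transfected CHO cells were made by 1000 g, then 100 000g spins. hA1 used 1.0 nM [³H]CCPA in 50 mM Tris/HCl pH 7.4. hA3 used 1.0 nM [³H]HEMADO in 50 mM Tris/HCl, 10 mM MgCl2, 1 mM EDTA, pH 8.25. Ki from competition curves, each concentration tested three to five times in triplicate, mean ± S.E.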

Adenosine receptor A2a [1] = target: T2, Adenosine receptor A2a (Homo sapiens, UniProt P29274); experiment: Displacement of [3H]NECA from human adenosine A2A receptor expressed in CHO cell membranes by radioligand competition assay
T2 sequence (P29274 whole entry): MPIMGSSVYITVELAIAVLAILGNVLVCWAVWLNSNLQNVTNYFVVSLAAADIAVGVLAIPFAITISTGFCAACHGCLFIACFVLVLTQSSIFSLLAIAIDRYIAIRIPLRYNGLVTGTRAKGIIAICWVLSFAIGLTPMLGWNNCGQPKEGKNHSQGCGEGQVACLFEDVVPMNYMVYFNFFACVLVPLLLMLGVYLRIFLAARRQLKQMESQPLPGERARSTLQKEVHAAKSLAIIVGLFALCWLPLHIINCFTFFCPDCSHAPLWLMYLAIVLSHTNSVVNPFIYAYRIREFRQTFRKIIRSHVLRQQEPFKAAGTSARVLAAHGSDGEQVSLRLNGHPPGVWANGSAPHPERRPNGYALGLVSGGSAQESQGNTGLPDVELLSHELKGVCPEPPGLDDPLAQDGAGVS

Adenosine receptor A3 = target: T3, Adenosine receptor A3 (Homo sapiens, UniProt P0DMS8); experiment: Displacement of [3H]HEMADO from human adenosine A3 receptor expressed in CHO cell membranes by radioligand competition assay; method in brief: as §1
T3 sequence (P0DMS8 whole entry): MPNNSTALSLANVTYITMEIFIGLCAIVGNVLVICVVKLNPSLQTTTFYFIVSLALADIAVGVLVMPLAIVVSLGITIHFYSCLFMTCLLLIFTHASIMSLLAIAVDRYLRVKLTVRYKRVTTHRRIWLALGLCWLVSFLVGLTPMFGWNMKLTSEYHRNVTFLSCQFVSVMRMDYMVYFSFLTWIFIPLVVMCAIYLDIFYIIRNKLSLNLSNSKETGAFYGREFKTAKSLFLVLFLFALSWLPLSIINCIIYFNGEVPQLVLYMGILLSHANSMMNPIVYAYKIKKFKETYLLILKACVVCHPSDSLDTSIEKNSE

Adenosine receptor A2b = target: T4, Adenosine receptor A2b (Homo sapiens, UniProt P29275); experiment: Antagonist activity at human adenosine A2B receptor expressed in CHO cells assessed as inhibition of NECA-stimulated adenylyl cyclase activity by Glo-sensor cAMP assay; format: functional, cell-based
T4 sequence (P29275 whole entry): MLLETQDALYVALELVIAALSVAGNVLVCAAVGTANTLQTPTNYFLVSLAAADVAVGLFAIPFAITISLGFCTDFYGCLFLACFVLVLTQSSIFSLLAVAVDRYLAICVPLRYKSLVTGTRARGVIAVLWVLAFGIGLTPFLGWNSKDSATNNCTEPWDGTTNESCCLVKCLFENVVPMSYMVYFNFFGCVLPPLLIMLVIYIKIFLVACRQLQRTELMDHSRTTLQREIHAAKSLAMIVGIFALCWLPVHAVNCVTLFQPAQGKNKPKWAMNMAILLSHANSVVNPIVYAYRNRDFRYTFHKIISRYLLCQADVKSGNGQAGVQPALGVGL
Method in brief: (§2)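 CHO cells stably expressing hA2A or hA2B AR and transiently the GloSensor cAMP biosensor. Cells were equilibrated 2 h at rt in CO2-independent medium with 3% v/v GloSensor reagent and 10% FBS. Compounds at graded concentrations were tested against NECA-induced cAMP rise; luminescence as % of maximal RLU. IC50 from nonlinear regression. Three to five runs in triplicate, mean ± S.E.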

Adenosine receptor A2a [2] = target: T2, Adenosine receptor A2a; experiment: Antagonist activity at human adenosine A2A receptor expressed in CHO cells assessed as inhibition of NECA-stimulated adenylyl cyclase activity by Glo-sensor cAMP assay; format: functional, cell-based; method in brief: as §2
Microglia [3] = experiment: Neuroprotective activity against 10 uM Oxaliplatin-induced neurotoxicity in Sprague-Dawley rat microglia assessed as cell viability at 10 uM incubated fro 24 hrs by MTT assay (reference value: 33.2 +/- 1.3%); format: functional
Microglia [4] = experiment: Neuroprotective activity against 30 uM Oxaliplatin-induced neurotoxicity in Sprague-Dawley rat microglia assessed as cell viability at 10 uM incubated fro 24 hrs by MTT assay (reference value: 19.1 +/- 0.8%); format: functional
Microglia [5] = experiment: Antioxidant activity in Sprague-Dawley rat microglia assessed as suppression of oxaliplatin-dependent increase in superoxide dismutase-inhibitable superoxide anion generation at 10 uM incubated for 4 hrs in presence of oxaliplatin by spectrophotometry based cytochrome c assay; format: functional, cell-based
Method in brief: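 Primary neonatal (P1–P3) Sprague–Dawley rat cortical microglia (95–98% Iba1-positive), grown to confluence at 5×10⁵/well. Cells incubated 4 h at 37 °C in serum-free DMEM with cytochrome c (1 mg/ml), ± 100 µM oxaliplatin, ± compounds at 10 µM. Absorbance at 550 nm, minus the value with bovine SOD (300 mU/ml). O2•− calculated with ε 2.1×10⁴ M⁻¹ cm⁻¹, as µM/mg protein/4 h. Three experiments, mean ± SEM.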

Microglia [6] = experiment: Antioxidant activity in Sprague-Dawley rat microglia assessed as suppression of oxaliplatin-induced reduction in catalase activity at 10 uM incubated for 24 hrs in presence of oxaliplatin by Amplex red dye based assay; format: functional, cell-based
Method in brief: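 Primary rat microglia (5·10⁵ cells/well) exposed 24 h to oxaliplatin 10 µM ± compounds at 10 µM. Cells washed, scraped in PBS, freeze-thawed and spun 13,000×g for 10 min at 4 °C. Catalase read in the supernatant with an Amplex Red kit, normalised to BCA protein; untreated control set to 100%. Three experiments, mean ± SEM.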

Mus musculus [7] = experiment: Analgesic activity in CD1 albino mouse model of oxaliplatin-induced neuropathy hypersensitivity assessed as increase pain threshold at 0.03 mg/kg, po dosed from day 14 post oxaliplatin challenge and measured after 30 to 60 mins post dose by cold plate test; format: functional, organism-based
Method in brief: (§3)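 Male CD-1 mice (22–25 g) given oxaliplatin 2.4 mg kg⁻¹ i.p. in 5% glucose on days 1-2, 5-9 and 12-14; controls got vehicle. On day 14, compounds suspended in 1% carboxymethylcellulose were given once p.o. Cold plate held at 4 °C ± 1 °C; latency to first hind-paw licking/lifting recorded, 60 s cut-off. Mean ± SEM, two experimental sets; one-way ANOVA with Bonferroni.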

Mus musculus [8] = experiment: Analgesic activity in CD1 albino mouse model of oxaliplatin-induced neuropathy hypersensitivity assessed as increase pain threshold at 1 to 10 mg/kg, po dosed from day 14 post oxaliplatin challenge and measured after 30 to 60 mins post dose by cold plate test; format: functional, organism-based; method in brief: as §3
Adenosine receptor A2a [9] = target: Adenosine receptor A2a (Rattus norvegicus, UniProt P30543); experiment: Displacement of [3H]NECA from rat adenosine A2A receptor expressed in CHO cell membranes by radioligand competition assay
Sequence of Adenosine receptor A2a (Rattus norvegicus, UniProt P30543) (P30543 whole entry): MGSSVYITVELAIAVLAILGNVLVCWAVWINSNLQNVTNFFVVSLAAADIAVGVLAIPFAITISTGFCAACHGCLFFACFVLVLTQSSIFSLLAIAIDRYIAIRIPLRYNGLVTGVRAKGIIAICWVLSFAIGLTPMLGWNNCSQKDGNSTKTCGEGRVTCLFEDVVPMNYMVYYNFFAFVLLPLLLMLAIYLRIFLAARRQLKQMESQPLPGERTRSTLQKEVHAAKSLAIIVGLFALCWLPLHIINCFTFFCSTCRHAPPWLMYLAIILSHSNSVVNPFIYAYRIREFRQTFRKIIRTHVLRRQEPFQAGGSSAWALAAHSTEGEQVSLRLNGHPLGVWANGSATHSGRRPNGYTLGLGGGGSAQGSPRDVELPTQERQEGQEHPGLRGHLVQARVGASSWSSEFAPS

[10] = Half life in 50 mM Tris buffer; format: physicochemical
Method in brief: (§4)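 Compounds incubated at 37 °C in 50 mM Tris buffer pH 7.4 or in pooled healthy-volunteer human plasma (stored -80 °C). Concentration followed over time by LC-MS/MS; t1/2 taken from the decay rate of ln(concentration) versus time. Half-lives above 240 min cannot be resolved and are given as ≥240. Ketoprofen ethyl ester served as plasma-activity reference.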

[11] = Half life in human plasma; format: ADME, cell-free; method in brief: as §4
Mus musculus [12] = experiment: Analgesic activity in CD1 albino mouse model of oxaliplatin-induced neuropathy hypersensitivity assessed as increase pain threshold at 4 mg/kg, po dosed from day 14 post oxaliplatin challenge and measured up to 90 mins post dose by cold plate test; format: functional, organism-based; method in brief: as §3
Mus musculus [13] = experiment: Analgesic activity in CD1 albino mouse model of oxaliplatin-induced neuropathy hypersensitivity assessed as increase pain threshold at 40 mg/kg, po dosed from day 14 post oxaliplatin challenge and measured up to 90 mins post dose by cold plate test; format: functional, organism-based; method in brief: as §3
Mus musculus [14] = experiment: Analgesic activity in CD1 albino mouse model of oxaliplatin-induced neuropathy hypersensitivity assessed as increase pain threshold at 10 to 30 mg/kg, po dosed from day 14 post oxaliplatin challenge and measured after 15 to 45 mins post dose by cold plate test; format: functional, organism-based; method in brief: as §3

SMILES	Ki (Adenosine receptor A1)	Ki (Adenosine receptor A2a [1])	Ki (Adenosine receptor A3)	IC50 (Adenosine receptor A2b)	IC50 (Adenosine receptor A2a [2])	Ki (Adenosine receptor A2a [9])	half-life [10]	half-life [11]	Activity (Microglia [3])	Activity (Microglia [4])	Activity (Microglia [5])	Activity (Microglia [6])	Activity (Mus musculus [7])	Activity (Mus musculus [8])	Activity (Mus musculus [12])	Activity (Mus musculus [13])	Activity (Mus musculus [14])
Nc1nc(-c2ccc(OCCNC(=O)CCCCC3CCSS3)cc2)cn2c(=O)n(-c3ccccc3)nc12 (centres undefined)	379 nM	2.4 nM	4100 nM	> 30000 nM	116 nM	9 nM	≥ 4 h	≥ 4 h	54.5%	34.2%	Active	Active	Active	Dose-dependent effect	–	–	–
O=C(O)CCCCC1CCSS1 (centres undefined)	–	–	–	–	–	–	–	–	–	–	–	–	–	–	inactive	inactive	–
CC(C)(C)c1cc(-c2cn3c(=O)n(-c4ccccc4)nc3c(N)n2)ccc1O	> 30000 nM	8.5 nM	> 30000 nM	> 30000 nM	179 nM	–	≥ 4 h	2.03 h	46.4%	28.6%	–	–	–	–	–	–	–
Nc1nc(-c2ccc(O)c(O)c2)cn2c(=O)n(-c3ccccc3)nc12	42.6 nM	5.2 nM	950 nM	> 30000 nM	–	–	–	–	–	–	–	–	–	–	–	–	–
COc1cc(O)ccc1-c1cn2c(=O)n(-c3ccccc3)nc2c(N)n1	29.7 nM	16.8 nM	11100 nM	> 30000 nM	–	–	–	–	–	–	–	–	–	–	–	–	–
COc1cc(-c2cn3c(=O)n(-c4ccccc4)nc3c(N)n2)cc(OC)c1OC	55 nM	3.5 nM	214 nM	> 30000 nM	–	–	–	–	–	–	–	–	–	–	–	–	–

Now from value to molecule, other results behind:

Ki (Adenosine receptor A1)	Ki (Adenosine receptor A2a [1])	Ki (Adenosine receptor A3)	IC50 (Adenosine receptor A2b)	IC50 (Adenosine receptor A2a [2])	Ki (Adenosine receptor A2a [9])	half-life [10]	half-life [11]	SMILES	Activity (Microglia [3])	Activity (Microglia [4])	Activity (Microglia [5])	Activity (Microglia [6])	Activity (Mus musculus [7])	Activity (Mus musculus [8])	Activity (Mus musculus [12])	Activity (Mus musculus [13])	Activity (Mus musculus [14])
263 nM	1.8 nM	> 30000 nM	> 30000 nM	–	–	–	–	C=CC(=O)Nc1ccc(-c2cn3c(=O)n(-c4ccccc4)nc3c(N)n2)cc1	–	–	–	–	–	–	–	–	–
33.5 nM	22.9 nM	254 nM	> 30000 nM	–	–	–	–	Nc1ccc(-c2cn3c(=O)n(-c4ccccc4)nc3c(N)n2)cc1	–	–	–	–	–	–	–	–	–
1360 nM	36.4 nM	> 30000 nM	> 30000 nM	296 nM	–	≥ 4 h	0.683 h	Nc1nc(-c2ccc(NC(=O)CCNC(=O)CCCCC3CCSS3)cc2)cn2c(=O)n(-c3ccccc3)nc12 (centres undefined)	38.9%	18.3%	–	–	–	–	–	–	–
> 30000 nM	8.2 nM	> 30000 nM	> 30000 nM	157 nM	39 nM	≥ 4 h	≥ 4 h	N#CCOc1ccc(-c2cn3c(=O)n(-c4ccccc4)nc3c(N)n2)cc1	48.7%	23%	–	–	–	–	–	–	Active
176 nM	94.5 nM	5570 nM	17300 nM	–	–	–	–	Nc1nc(-c2cc(O)c(O)c(O)c2)cn2c(=O)n(-c3ccccc3)nc12	–	–	–	–	–	–	–	–	–
